Bioassay records deposited in PubChem by Columbia University Molecular Screening Center.
The full list was thinned out, with hits kept by preference.
Insulin prom act = activators of insulin promoter-driven GFP, primary screen, imaging, TRM-6 cells, eGFP reporter, cell count; plate-scaled: unstimulated 0, stimulated control 100; activation, % at 2 µM; 130,000 compounds, 0.81% hits;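 active = activation at 2 µM above a set limit, confirmed on inspection of the cell images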;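 note: share of cells whose green reporter signal exceeds an intensity cutoff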
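Test system: human fetal islet-derived TRM-6 cells with tamoxifen-inducible insulin promoter–eGFP reporter; schedule: overnight tamoxifen, then two-day compound incubation at 37 °C; measured by: high-content imaging of fixed cells with Hoechst nuclear stain; evaluation: percent cells above green-intensity threshold, converted to percent activation versus plate controls; control set: stimulated and unstimulated wells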
Starred values were filed as active, the others as inactive.

For CC[n+]1c(/C=C/Nc2ccccc2)oc2ccccc21 the results were Insulin prom act 138*.
For CCn1c(Cc2cccc3ccccc23)nnc1SCC(=O)Nc1nccs1 the results were Insulin prom act -6.
Screening CCOc1ccc(CC(=O)C2=C(N3CCOCC3)CC(C)(C)CC2=O)cc1OCC returned Insulin prom act 6.
Screening CC(NCc1ccco1)C(=O)N1CCc2ccccc2C1 (centres undefined) returned Insulin prom act -6.
CCOC(=O)c1ccccc1NC(=O)COc1cc(=O)n(CC)c2ccccc12 was read as Insulin prom act 307.
CCOC(=O)c1ccccc1NC(=O)CN(c1ccc(OCC)cc1)S(C)(=O)=O was read as Insulin prom act 387*.
CCOc1cc(CNc2ccc3c(c2)CCC3)ccc1OC was read as Insulin prom act -6.
`Cc1ccc(CSCCNC(=O)/C=C/c2ccc(Cl)cc2)cc1` gave Insulin prom act 3.
C=CCN1C(=O)/C(=C\c2ccc(OC(=O)c3ccco3)c(OC)c2)SC1=S was read as Insulin prom act 111.
Cc1cc(Nc2ccccc2)n(C(=O)c2ccccc2)n1 was read as Insulin prom act 6.
Screening O=C(CCn1cnc2ccccc2c1=O)Nc1nc2c(s1)CCCC2 returned Insulin prom act 510*.
For COc1ccc(C(=O)NCCN2CCOCC2)cc1OC the results were Insulin prom act -79.
Screening O=C(Cn1cccc1C(=O)c1ccccc1)NCc1ccc(Cl)cc1 returned Insulin prom act 7.
For CCCn1c(SCC(=O)c2cc(C)c(C)cc2C)n[nH]c1=O the results were Insulin prom act 221.
`COc1cccc(/C=N/NC(=O)CO/N=C(\C)c2cccs2)c1OC` gave Insulin prom act 86*.
COc1ccc(NC(=O)CSc2n[nH]c(N)n2)cc1OC was read as Insulin prom act 332*.
Screening Cc1cc(C(F)(F)F)nn1CC(=O)NNC(=S)Nc1cccc(Cl)c1 returned Insulin prom act 0.
Screening Cn1c(N=NC(=O)c2ccccc2)c(O)c2ccccc21 returned Insulin prom act -4.
For COc1ccc(C(=O)NC(=S)Nc2ccc(Cc3ccncc3)cc2)cc1 the results were Insulin prom act -6.
Screening Cn1c(SCc2cc(=O)[nH]c3ccccc23)nnc1-c1ccc(Br)cc1 returned Insulin prom act -4.
`COc1ccc(/C=C2\C(=O)NCC(=O)N2Cc2ccccc2)cc1` gave Insulin prom act -9.
`CCn1ncc(C2=NOC(C(=O)Nc3cccc(O)c3)C2)c1C` (centres undefined) gave Insulin prom act 0.
For O=C(NCCc1ccccc1)c1ccc(-c2ccccc2C(F)(F)F)o1 the results were Insulin prom act 5.
For O=c1c2ccccc2c(/C=N/NS(=O)(=O)c2ccccc2)c(O)n1-c1ccccn1 the results were Insulin prom act -7.
N#C/C(=C/c1cn(CC(=O)O)c2ccccc12)c1ccc(F)cc1 was read as Insulin prom act -3.
For O=C(NC1(C(F)(F)F)OCCO1)c1ccc(F)cc1 the results were Insulin prom act -79.
Screening C=CCNC(=O)CC1C(=O)NCCN1Cc1c(F)cccc1Cl (centres undefined) returned Insulin prom act 4.
Screening Cc1cc(NCCN2CCCCC2)n2c(nc3ccccc32)c1C#N returned Insulin prom act 5.
Screening Cc1ccc(N/C(C(Cl)=C(Cl)Cl)=C(/Cl)[N+](=O)[O-])c(C)c1 returned Insulin prom act -8.
`Cc1ccnc(N(C(=O)c2cccs2)C(=O)c2cccs2)c1` gave Insulin prom act 84*.
For Cc1ccc[n+](/C(C(=S)NCc2ccco2)=C(/[O-])c2ccccc2Cl)c1 the results were Insulin prom act 287.
For Cc1ccc(S(=O)(=O)NC(c2ccccc2)C(C)C(=O)n2nc(C)cc2C)cc1 (centres undefined) the results were Insulin prom act 117*.
Screening Cc1cc(C)c(C)c(Oc2ncnc(N)c2[N+](=O)[O-])c1 returned Insulin prom act -3.
CN(C)C(=O)c1ccc(COc2ccccc2Br)o1 was read as Insulin prom act 421*.
Screening O=C(NC1CCCCC1)N1CCN(C(=O)c2ccco2)CC1 returned Insulin prom act 0.
Screening CCOC(=O)COc1ccc2c3c(c(=O)oc2c1C)CCC3 returned Insulin prom act 519*.
CC(=O)Nc1cccc(OCc2ccc(F)cc2)c1 was read as Insulin prom act 141.
COc1ccccc1NC(=S)N1CCN(Cc2ccc3c(c2)OCO3)CC1 was read as Insulin prom act 0.
For N#CC(=C1CCCC1)c1nc(-c2ccccc2)cs1 the results were Insulin prom act 3.
